Laboratory results as given in ChEMBL document CHEMBL1148860, “A non-toxic Hsp90 inhibitor protects neurons from Abeta-induced toxicity” (Bioorg Med Chem Lett, 2007).
Activity calls are given as the source filed them. The calls are words filed in the database; no cut-off is given here.

Key:
SK-BR-3 [1] = assay: Antiproliferative activity against SKBR3 cells; type: functional, cell-based; conditions: Homo sapiens
How it was run: (§1)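 MCF-7 and SkBr3 cells incubated with compound over a range of concentrations up to 100 µM. Viable cells quantitated by MTS/PMS assay. Triplicate wells per experiment, three independent experiments; IC50 from dose–response, values as means ± SE.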

[2] = Cytotoxicity against rat neuronal cells at 10 uM after 24 hrs; type: cell-based; conditions: neuron
How it was run: (§2)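 Neuronal cultures given compound alone (10 µM) or DMSO vehicle. Viability read at 24 h and after 72 h. Percentage surviving neurons taken from three separate experiments, mean ± SE.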

MCF7 [3] = assay: Antiproliferative activity against MCF7 cells; type: functional, cell-based; conditions: Homo sapiens; how it was run: as §1
MCF7 [4] = assay: Antiproliferative activity against MCF7 cells upto 100 uM; type: functional, cell-based; conditions: Homo sapiens; how it was run: as §1
Cerebral cortex neuron [5] = assay: Increase in Hsp70 level in rat primary cortical neurons at 1 nM after 48 hrs relative to control; type: functional, cell-based
How it was run: (§3)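 Primary cortical neurons incubated 48 h with compound, concentrations from 1 nM to 10 µM. Hsp70 levels measured against DMSO controls.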

SK-BR-3 [6] = assay: Antiproliferative activity against SKBR3 cells upto 100 uM; type: functional, cell-based; conditions: Homo sapiens; how it was run: as §1
Cortical neurone [7] = assay: Inhibition of beta-amyloid (25-35)-induced toxicity in embryonic rat brain primary cortical neurons after 48 hrs; type: functional, tissue-based
How it was run: (§4)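 Primary cortical neurons pretreated with compound at a series of concentrations, then challenged with Aβ25–35 (10 µM), or Aβ1–42 in fewer cultures. Neurons labelled with calcein-AM (live) and propidium iodide (dead) and counted in several fields by fluorescence microscopy. EC50 taken from percentage survival.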

[8] = Cytotoxicity against rat neuronal cells at 10 uM after 72 hrs; type: cell-based; conditions: neuron; how it was run: as §2
Cortical neurone [9] = assay: Inhibition of beta-amyloid (1-42)-induced toxicity in embryonic rat brain primary cortical neurons after 48 hrs; type: functional, tissue-based; how it was run: as §4
Cerebral cortex neuron [10] = assay: Increase in Hsp70 level in rat primary cortical neurons at 0.2 uM after 48 hrs; type: functional, cell-based; how it was run: as §3
BMEC = assay: Permeability across BMECs; type: ADME, cell-based, Bos taurus; conditions: cattle, TDE = time-dependent effect
How it was run: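 Primary bovine BMEC monolayers mounted in a side-by-side diffusion chamber. Compound in the receiving chamber sampled over time, up to 90 min.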

LNCaP [11] = assay: Induction of Hsp90 protein in LNCap cells expressing mutated androgen receptor at 10 nM; type: functional, cell-based; conditions: Homo sapiens
How it was run: (§5)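 LNCaP prostate cancer cells, which carry a mutated androgen receptor, exposed to compound from 10 nM upward. Hsp90 induction and loss of client proteins AR and AKT assessed.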

LNCaP [12] = assay: Degradation of Hsp90 client protein AKT in LNCap cells upto 1 uM; type: functional, cell-based; conditions: Homo sapiens; how it was run: as §5
LNCaP [13] = assay: Degradation of Hsp90 client protein androgen receptor in LNCap cells upto 1 uM; type: functional, cell-based; conditions: Homo sapiens; how it was run: as §5

For `COC1=C2C[C@@H](C)C[C@H](OC)[C@H](O)[C@@H](C)/C=C(\C)[C@H](OC(N)=O)[C@@H](OC)/C=C\C=C(/C)C(=O)NC(=CC1=O)C2=O` [GELDANAMYCIN], the Activity (SK-BR-3 [1]) was “Dose-dependent effect”, the Activity [2] was “Active” and the Activity (MCF7 [3]) was “Dose-dependent effect”.
With `CO[C@H]1[C@H](O)[C@@H](O)[C@H](Oc2ccc3cc(NC(C)=O)c(=O)oc3c2)OC1(C)C` the Activity (MCF7 [4]) was “inactive”, the Activity (Cerebral cortex neuron [5]) was “Active” and the Activity (SK-BR-3 [6]) was “inactive”. The Activity (Cortical neurone [7]) was “Active”, the Activity [8] was “Not Active” and the Activity (Cortical neurone [9]) was “Active”. The Activity (Cerebral cortex neuron [10]) was “Active”, the Activity (BMEC) was “tde” and the Activity (LNCaP [11]) was “Active”. For the same compound, the Activity (LNCaP [12]) was “inactive” and the Activity (LNCaP [13]) was “inactive”.
